In article PMC3337761 (Drug Development and Industrial Pharmacy, 2010):
Values after ≈ are worked out from the molar mass of the structure shown.

Experiments:
Solubility in solvents = assay type: physicochemical
[1] = Pharmacokinetics in rhesus macaques; assay type: in vivo, Rhesus Macaques (Macaca mulatta)
In short: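 Two rhesus macaques, fasted overnight with water allowed. Oral powder was mixed into a chocolate treat, with dose set by the amount eaten. After a 2-week washout, i.v. dosing used 5 mg/mL in 25% Cremophor EL/75% PBS. Ketamine 10 mg/kg i.m. for sampling. EDTA plasma taken pre-dose to 24 h, C18 SPE, then LC-ESI-MS (m/z 277; analogue internal standard; calibration 25 nM–2.5 µM). F = dose-normalised AUC po/iv.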

[2] = male, rhesus monkey, plasma, iv, 5 mg/kg
[3] = male, rhesus monkey, plasma, po, 50 mg/kg

Clc1ccccc1C(c1ccccc1)(c1ccccc1)n1cccn1 [TRAM-34, 1-[(2-chlorophenyl)-diphenylmethyl]-1H-pyrazole]
solubility (Solubility in solvents; ethanol, organic solvent or mixture): 4000 µg/mL (≈ 11.6 mM) | solubility in water (Solubility in solvents; water): practically insoluble in water | AUC(0-t) [1, 2]: 3.64 µM·h | Vd [1, 2]: 11.1 L/kg | clearance [1, 2]: 53.3 mL/min/kg | bioavailability ([1]; male, rhesus monkey, plasma, oral, 50 mg/kg): 0.3% | AUC(0-t) [1, 3]: 0.103 µM·h | Cmax [1, 3]: 22.5 nM | Tmax [1, 3]: 2 h | Vd ([1]; oral powder without enteric coating, 50 mg/kg, Rhesus Macaques): 6.5 L/kg
